Cytotoxicity data for 96 compounds are collected here from ChEMBL document CHEMBL4513216, “Probing the Open Global Health Chemical Diversity Library for Multistage-Active Starting Points for Next-Generation Antimalarials” (ACS Infect Dis, 2020).

Molecules are shown by their SMILES.

This series is described as follows: Toxicity liver stage against HepG2, at 10uM. The format is cell-based. More on the design: test concentration 10 uM, cell line HepG2-A16-CD81EGFP. The note with it: human, HepG2-A16-CD81EGFP cells; read-out: INHIBITION
The method in brief:
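Uninfected HepG2-A16-CD81EGFP cells, 3 × 10^3 per well, 1536-well, plated on prespotted compound at 10 μM final, parasite-free screening media added to match infected plates; puromycin 10 μM positive, DMSO 0.5% negative; run in parallel with 48 h PbLuc assay at 37 °C, 5% CO2; viability by CellTiter-Glo luminescence, normalized to controls.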
As to `Cc1ccsc1C(=O)NC1CCS(=O)(=O)c2ccccc21` (stereo unspecified), the cytotoxicity at 10 µM was determined as 2.93%.

On to `CC(=O)N1CC[C@H](c2nc3cc(F)ccc3o2)C1`, for which the cytotoxicity at 10 µM came to 0.835%.

Regarding `CC(C)(C)CN[C@@H]1CO[C@H](CNC(=O)Nc2ccccc2)[C@H]1O`, the cytotoxicity at 10 µM amounted to 6.98%. Take `O=C(NC[C@H]1C[C@@H]2CCN1C[C@@H]2CN1CCOCC1)Nc1ccsc1`: the cytotoxicity at 10 µM came to 1.03%. With `CN(C)C(=O)CN1CCC2(CC1)CC(=O)c1ccc3ccccc3c1O2`, the cytotoxicity at 10 µM is 6.17%.

For `COC(=O)CN1Cc2cc3c(cc2NCCC1=O)OCO3`, the cytotoxicity at 10 µM is -8.1%. As to `CC(C)COC(=O)N1CC(=O)N(CCc2ccccc2)CC(O)C1` (stereo unspecified), the cytotoxicity at 10 µM is -16.6%. In the case of `O=S(=O)(NCC1(O)CCOCC1)c1c(F)cccc1F`, the cytotoxicity at 10 µM was -4.97%.

Regarding `CC(=O)N(C)CC(=O)Nc1cnc(-n2ccnc2)nc1`, the cytotoxicity at 10 µM was -9.69%. As for `O=C(Cn1c(=O)oc2ccccc21)NCC1(O)CCc2ccccc2C1` (stereo unspecified), the cytotoxicity at 10 µM was 5.37%.

Take `c1ccc(CN2CCN3C[C@H](Oc4cccnc4)C[C@H]3C2)nc1`: the cytotoxicity at 10 µM was determined as 6.59%.

Regarding `CC(C)Nc1ccc2nc(C3CCNCC3)nn2c1`, the cytotoxicity at 10 µM was -6.75%. As to `COCC(=O)N1CCC2(CC1)CC(c1cnn(C)c1)C(=O)N2` (stereo unspecified), the cytotoxicity at 10 µM worked out at 7.25%. Take `COCc1nc2nc(O)c3c(n2n1)NC(=O)CC3c1ccc(SC)cc1` (stereo unspecified): the cytotoxicity at 10 µM worked out at 1.22%. Next, `Cc1ccnn1CCNC(=O)C1CCN(S(=O)(=O)c2ccc(F)cc2)C1` (stereo unspecified): -32%; `Cc1noc2nc(C3CCCN(Cc4cccnc4)C3)cc(C(F)F)c12` (stereo unspecified): -30.3%; `Cc1cc(-c2cnc(NC3CCCC3)nc2-c2ccoc2)on1`: -20.9%. In the case of `Cc1ccc([C@]2(O)CC[C@H]3CN(Cc4cccnc4)C[C@H]32)nc1`, the cytotoxicity at 10 µM is -12.6%.

For `COc1ccc(OC)c(CN2CCC(c3cc(O)nc(C)n3)C2)c1` (stereo unspecified), the cytotoxicity at 10 µM is -15%. Next, `CCc1nnsc1C(=O)NCc1nnc2n1CCCCC2`: 0.136%. As to `O=C(CCCc1nc2ccccc2[nH]1)N1CCCC1c1ccccn1` (stereo unspecified), the cytotoxicity at 10 µM came out at 0.219%. To `COc1cc(C(C)=O)ccc1OCC(=O)c1cccn1C` belongs 13.6%; to `CC(C)COCCNC1CCN(c2ccccn2)CC1`, -2.12%.

With `O=C(CNc1cc(-n2cnnn2)ccc1F)Nc1ccccc1Cl`, the cytotoxicity at 10 µM was 11.7%. `O=C(NCCCN1CCOCC1)c1ccc(-c2ccccc2)[nH]c1=O`: the cytotoxicity at 10 µM was -2.48%. Next, `COc1c(CNCc2ccc(CN3CCOCC3)cc2)c(C)nn1C`: -11.8%. For `CN(C)C(=O)C1CCN(c2cncc(-n3cccn3)n2)CC1`, the cytotoxicity at 10 µM is -10.9%. As for `CN(CC(=O)Nc1ccncc1)CC1CCCN1c1cccnn1` (stereo unspecified), the cytotoxicity at 10 µM was -2.01%. To `CCN(CC1CN(Cc2nccn2CC)CCO1)c1cccnn1` (stereo unspecified) belongs -0.31%; to `COc1ccccc1OCC(=O)Nc1ncccc1C`, 0.464%. Next, `CCc1noc(C(C)N(C)CC(=O)Nc2cccc(C)c2C)n1` (stereo unspecified): 6.35%; `Cc1ccc(S(=O)(=O)NCCCN2CCC(O)CC2)c(F)c1`: 4.24%; `CC(C)NC(=O)CNC(=O)OC(C)(C)C`: 9.39%. For `CCN(C(=O)c1cc(C)nc2ccccc12)C1CC(=O)NC1=O` (stereo unspecified), the cytotoxicity at 10 µM turned out to be 3.04%. As for `COCCCSc1ccc(NC(=O)Nc2cn[nH]c2)cc1`, the cytotoxicity at 10 µM amounted to 2.54%. Next, `CC(NC(=O)Nc1ccc(-n2cncn2)cc1)C(=O)NC(C)(C)C` (stereo unspecified): 3.92%; `CC(C(=O)N1CCCCC1)N1CCN(c2nccs2)CC1` (stereo unspecified): 22.1%; `CCC(C)NS(=O)(=O)Cc1cccc(NC(=O)c2ccc[nH]2)c1` (stereo unspecified): 15.5%. On to `CN1CCCN(C(=O)c2nc3c(o2)CN(S(C)(=O)=O)C3)CC1`, for which the cytotoxicity at 10 µM is -117%. Turning to `CC(C)CCC(=O)N1C[C@H]2CCN[C@H]2C1`, the cytotoxicity at 10 µM is 2.82%. Regarding `CCOc1ncnc2c1CCN(S(=O)(=O)c1ccccc1)CC2`, the cytotoxicity at 10 µM is -110%. As to `CCOCC1CN(S(=O)(=O)CC)Cc2nn(C)cc21` (stereo unspecified), the cytotoxicity at 10 µM is -111%. Next, `Cn1cccc1C(=O)N1C[C@@H](OCc2cccnc2)[C@H]2OCCC[C@H]21`: 7.06%; `CC(=O)Nc1nc2c(s1)C1(CCCC1)Nc1ccccc1S2`: -9.99%; `CN1CCCN(c2nccc(-c3c[nH]c4ccc(Br)cc34)n2)CC1`: -9.99%. For `CCOc1ccc(-c2ccnc(COc3ccccc3)n2)cc1C(=O)O`, the cytotoxicity at 10 µM was -1.84%. As for `Cc1nc2cc(NC(=O)Cn3ncc(N4CCCC4)cc3=O)ccc2s1`, the cytotoxicity at 10 µM was 2.01%. Next, `Cc1nc(N(C)C)nc(N(C)CCc2ccncc2)c1C`: 1.37%; `CO[C@H]1C[C@@H](O)C12CCN(Cc1nc(C(F)(F)F)no1)CC2`: -4.7%.

Take `C[C@@H]1CN(CCC(=O)NCc2ccccc2Cl)CC[C@@]1(O)C1CCC1`: the cytotoxicity at 10 µM was -3.21%. Take `COc1ccc(C(O)C(=O)N2CCC(c3nccn3C(C)C)CC2)cc1` (stereo unspecified): the cytotoxicity at 10 µM is -0.355%. To `C=C(C)COc1ccccc1C(=O)NCCc1cc(O)nc(C)n1` belongs -0.355%. To `COCc1noc(Cn2c(C)cc(C(F)(F)F)cc2=O)n1` belongs 2.65%; to `O=C(c1ccc(S(=O)(=O)NCc2ccon2)cc1)N1CCNCC1`, 2.59%. Take `CCn1c(CC2CCN(S(=O)(=O)c3cccs3)CC2)nn(C)c1=O`: the cytotoxicity at 10 µM was 3.63%. For `COCCCN1CC2(CCN(Cc3cc(C(C)C)no3)CC2)CC1=O`, the cytotoxicity at 10 µM was -3.79%. To `CN(C)C(=O)c1noc2c1CN(C(=O)CCCN1CCCCC1)CC2` belongs -10.5%. Next, `CCC(O)c1nc2c([nH]1)CC(C)(C)CNC2=O` (stereo unspecified): 9.55%; `CCCN(Cc1nccn1C)C(=O)c1cnn[nH]1`: -1.21%; `Cc1cccc2cc(C(=O)N3CCN(S(=O)(=O)N(C)C)CC3)n(C)c12`: 7.39%. Turning to `CCn1cc(-c2n[nH]c(=O)n2-c2ccc(OC)c(OC)c2)c(C)n1`, the cytotoxicity at 10 µM is -9.91%.

In the case of `CCc1cn[nH]c1C1CCCN(C(=O)c2cc(C#N)c(=O)[nH]c2C)C1` (stereo unspecified), the cytotoxicity at 10 µM is -1.3%. With `COc1ccccc1Oc1ncccc1CNC(=O)C1COC(=O)N1` (stereo unspecified), the cytotoxicity at 10 µM is -6.01%. Take `Cc1cc(NCCS(C)(=O)=O)nc2cc3c(cc12)CCC3`: the cytotoxicity at 10 µM is 8.05%.

Turning to `Cc1nn(C)cc1CNCc1ccc(N(C)C)cc1`, the cytotoxicity at 10 µM was -11.9%. Regarding `Cc1nc(CN2CCCC(NCc3ccc4ccccc4c3)C2)no1` (stereo unspecified), the cytotoxicity at 10 µM is -0.375%. To `CCc1noc(CNc2ccc(C(=O)N3CCCC3)cc2C)n1` belongs -8.25%; to `Cc1ccc(-c2nc(C(=O)NCC3CCOC3)cs2)cc1` (stereo unspecified), -8.32%. To `O=C(C1CCOC1)N1CCN(Cc2ccc3c(c2)CCO3)CC1` (stereo unspecified) belongs 0.28%; to `OCCn1nccc1C1CCN(CCOc2ccccc2)CC1`, -0.121%; to `O=C1COc2cc(C(=O)NS(=O)(=O)c3ccc(F)c(F)c3)ccc2N1`, -2.34%. Consider `O=C(c1csc(-c2ncccn2)n1)N1CCCC1Cn1cccn1` (stereo unspecified), for which the cytotoxicity at 10 µM is 0.533%. Turning to `CC(C)(C)C(=O)NCCC(=O)N1CCC(Nc2cccnn2)CC1`, the cytotoxicity at 10 µM is -4.11%. Next, `O=C(c1ccc(N2CCOCC2)cc1)N1CCCC(n2ccnc2)C1` (stereo unspecified): -6.78%.

Take `COc1cc(/C=C/c2ncc(C(=O)O)s2)cc(Cl)c1OC`: the cytotoxicity at 10 µM came to 8.01%. To `Cc1cnc(C(=O)N2CCCC(n3cncn3)C2)cn1` (stereo unspecified) belongs -2.97%. To `COc1cccc(S(=O)(=O)CCNC2CCc3ncnn3C2)c1` (stereo unspecified) belongs 2.53%; to `CCn1cc(CN2CCCN(C(=O)c3ccoc3)CC2)cn1`, -18.8%; to `Cc1nc(C)n(CC2CCCN(CCOc3cccc(C#N)c3)C2)n1` (stereo unspecified), -6.53%. To `O=C(c1cccc(OC2CCCC2)c1)N1CCCC(n2cncn2)C1` (stereo unspecified) belongs -10.3%. As for `Cc1ccc(-c2nc(CNCC3CN(C)CCO3)cs2)o1` (stereo unspecified), the cytotoxicity at 10 µM was -9.16%.

As for `CN1CCC/C1=N\S(=O)(=O)c1ccc(NC(=O)c2ccc(F)cc2)cc1`, the cytotoxicity at 10 µM is -4.84%. As for `Cc1cnn(CC2CCCN2Cc2nccn2C)c1` (stereo unspecified), the cytotoxicity at 10 µM stood at 3.54%. On to `O=C(NCC(O)CN1CCc2ccccc2C1)Nc1cccnc1` (stereo unspecified), for which the cytotoxicity at 10 µM amounted to 3.2%. Consider `CC(C)c1nc(C2CCCN(C(=O)c3ccc4[nH]cnc4c3)C2)no1` (stereo unspecified), for which the cytotoxicity at 10 µM was -3.87%.

As to `CCOc1ccc(CC(CNC(=O)c2ccoc2)C(N)=O)cc1` (stereo unspecified), the cytotoxicity at 10 µM stood at 5.37%. On to `Cc1noc(C2CCCN(C(=O)c3ccc(Br)cc3F)C2)n1` (stereo unspecified), for which the cytotoxicity at 10 µM is -8.06%. On to `CCOC[C@H]1CC[C@H]2[C@H](CCN2C(=O)c2ccncc2F)O1`, for which the cytotoxicity at 10 µM was -6.96%.

As to `Cc1nnc(N2CC[C@H](OCC3CC3)[C@@H](Cc3ccccc3)C2)s1`, the cytotoxicity at 10 µM amounted to 5.25%.

Regarding `CN(C)CCN1CCC2(CC1)CN(Cc1cccnc1)C(=O)CO2`, the cytotoxicity at 10 µM was -106%. Next, `COc1ncccc1CN1C[C@H]2CCN(c3ccc(C)nn3)C[C@H]2C1`: 4.59%; `Cn1cc(-c2ncc3c(c2C(=O)O)CCN(Cc2ccco2)C3)cn1`: 6.15%. To `CS(=O)(=O)NCc1cnc2n1CCN(Cc1ccccn1)CC2` belongs 8.85%. Take `Cc1nc(CN2Cc3nccn3CC(COCC3CC3)C2)cs1` (stereo unspecified): the cytotoxicity at 10 µM came out at 11.3%. Turning to `CC(C)N1CCOCC2(CN(Cc3cccs3)CCO2)C1` (stereo unspecified), the cytotoxicity at 10 µM is 3.71%. For the compound `Cc1noc(C)c1CN1C[C@H]2CN(Cc3cccc(F)c3)C[C@H]2C1`, the cytotoxicity at 10 µM is -114%.
